In experiment [1] the test system is MDA-MB-231. As to the kind of experiment: Growth inhibition of hormone-independent human MDA-MB-231 cells after 72 hrs by Victor microtiter plate fluorimeter analysis. In kind it is functional. The note with it: MDA-MB-231, 72 h.
For experiment [2], the system named is K562. Briefly: Growth inhibition of human K562 cells after 72 hrs by Victor microtiter plate fluorimeter analysis. The following applies: K562, 72 h. In kind it is functional.
A short description of experiment [3]: Inhibition of sheep brain tubulin polymerization assessed as decrease in rate of microtubule assembly by fluorimeter analysis. The arrangement: species or system Ovis aries. In short, it runs like this: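 Sheep brain tubulin purified by two assembly–disassembly cycles, at about 2-3 mg/mL in 0.1 M MES, 0.5 mM MgCl₂, 1 mM EGTA, 1 mM GTP, pH 6.6. Assembly followed by DAPI fluorescence at 37 °C. IC50 is the concentration halving the maximum assembly rate versus no compound. Measured the same day as the isoCA-4 reference.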

Experiment [4] relates to HCT-116. As to the kind of experiment: Growth inhibition of human HCT116 cells after 72 hrs by Victor microtiter plate fluorimeter analysis. The class given is functional.
A short description of experiment [5]: Growth inhibition of human H1299 cells after 72 hrs by Victor microtiter plate fluorimeter analysis. The note with it: NCI-H1299, 72 h. In kind it is functional.
For another experiment, the species on record is Ovis aries. Briefly: Ratio of compound IC50 to isoCA-4 IC50 for sheep brain tubulin polymerization by fluorimeter analysis.
Experiment [6] relates to HCT-116. Briefly: Induction of cell cycle arrest in human HCT116 cells assessed as accumulation of cells in G2/M phase at 5 nM after 24 hrs by propidium iodide staining based flow cytometry. The class given is functional. The procedure, abridged:
(§1)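 Exponentially growing cells exposed to compound at 5 nM, or DMSO, for 24 h. Cell-cycle distribution determined by flow cytometry after standard propidium iodide staining.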
On the technique in general: Flow cytometry measures light scatter and fluorescence of single cells or particles in a stream.

Experiment [7] has as its system MDA-MB-231. As to the kind of experiment: Induction of cell cycle arrest in human MDA-MB-231 cells assessed as accumulation of cells in G2/M phase at 5 nM after 24 hrs by propidium iodide staining based flow cytometry. The class given is functional. The procedure, abridged: as §1
The subject of experiment [8] is NCI-H1299. Briefly: Induction of apoptosis in human H1299 cells assessed as increase in proteolytic activity of caspase 3/7 after 24 hrs by fluorimeter analysis. In kind it is functional, cell-based. In short, it runs like this:
(§2)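 Apo-ONE homogeneous caspase-3/7 kit. Cells seeded at 5 × 10⁴ per well and grown 24 h. Medium then replaced with compound at 1, 5 and 10 nM, or 0.1% DMSO as negative control, for 24 h. Caspase substrate and Apo-ONE buffer mix added, incubated 1 h, fluorescence read at 527 nm.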

For experiment [9], the system named is HCT-116. As to the kind of experiment: Induction of apoptosis in human HCT116 cells assessed as increase in proteolytic activity of caspase 3/7 after 24 hrs by fluorimeter analysis. The class given is functional, cell-based. The procedure, abridged:
as §2

For experiment [10], the system named is NCI-H1299. Briefly: Induction of cell cycle arrest in human H1299 cells assessed as accumulation of cells in G2/M phase at 5 nM after 24 hrs by propidium iodide staining based flow cytometry. In kind it is functional. In short, it runs like this: as §1
The test system of experiment [11] is K562. Briefly: Induction of cell cycle arrest in human K562 cells assessed as accumulation of cells in G2/M phase at 5 nM after 24 hrs by propidium iodide staining based flow cytometry. The class given is functional. The procedure, abridged: as §1

pIC50: −log10 of the molar value. Active and inactive are the calls of the source. The calls are words filed in the database; no cut-off is given here.

For orientation: GI50 means the concentration that inhibits growth by half. One may read the pIC50 as the IC50 on a negative log10 scale, so that one unit is a factor of ten. For the compound `COc1ccc2c(c1O)OCCCC2c1cc(OC)c(OC)c(OC)c1` (stereo not given), the GI50 in the experiment on MDA-MB-231 [1] stood at 0.015 µM; in the experiment on K562 [2], 0.05 µM; in the experiment with HCT-116 [4] (HCT-116, 72 h), 0.02 µM; in [5] it was 0.007 µM. Besides, the negative-log IC50 (pIC50) in [3] was 5.48. Further, in the experiment listed under Ovis aries, the Ratio IC50 was 2.
The compound `COc1ccc(/C=C\c2cc(OC)c(OC)c(OC)c2)cc1O` [COMBRETASTATIN A4] came in with a GI50 with HCT-116 [4] (HCT-116, 72 h) of 0.002 µM.
For the compound `COc1cc(OC)cc(C2=CCCOc3c2ccc(OC)c3O)c1`, the GI50 is 0.028 µM in the experiment on MDA-MB-231 [1]; 0.03 µM with K562 [2]; 0.025 µM in the experiment with HCT-116 [4] (HCT-116, 72 h); 0.032 µM in experiment [5]. Further, the pIC50 in [3] is 5.49. Besides, in the experiment listed under Ovis aries, the Ratio IC50 stood at 2.
Consider `COc1ccc2c(c1N)OCCC=C2c1cc(OC)c(OC)c(OC)c1`, for which the GI50 in the experiment on MDA-MB-231 [1] is 0.008 µM; in the experiment on K562 [2], 0.04 µM; with HCT-116 [4] (HCT-116, 72 h), 0.022 µM; in experiment [5], 0.03 µM. Besides, in experiment [3], the pIC50 is 5.44. Also, the Ratio IC50 in the experiment filed under Ovis aries was determined as 2.
`COc1ccc2c(c1C#CCCO)OCCC=C2c1cc(OC)c(OC)c(OC)c1` showed a GI50 in the experiment on HCT-116 [4] (HCT-116, 72 h) of 0.25 µM.
As for `COc1ccc2c(c1O)OCCC=C2c1cc(OC)c(OC)c(OC)c1`, the GI50 in the experiment on MDA-MB-231 [1] is 0.003 µM; in the experiment on K562 [2], 0.008 µM; in the experiment on HCT-116 [4] (HCT-116, 72 h) it was 0.0015 µM; in experiment [5] it was 0.0045 µM. The result in the experiment on HCT-116 [6], with MDA-MB-231 [7], in the experiment on NCI-H1299 [10] and in the experiment on K562 [11] was Active. For the same compound, the Activity result in the experiment with NCI-H1299 [8] and in the experiment on HCT-116 [9] was “Dose-dependent effect” in each case. Moreover, the pIC50 in [3] is 5.42. Besides, in the experiment filed under Ovis aries, the Ratio IC50 came to 2.
On to `COc1ccc2c(c1CCCCO)OCCCC2c1cc(OC)c(OC)c(OC)c1` (stereo not given), for which the GI50 entry with HCT-116 [4] is “inactive”.
Consider `COc1ccc2c(c1)OCCC=C2c1cc(OC)c(OC)c(OC)c1`, for which the GI50 in the experiment on MDA-MB-231 [1] is 0.25 µM; in the experiment on K562 [2], 0.1 µM; with HCT-116 [4] (HCT-116, 72 h) it was 0.085 µM; in [5], 0.18 µM. The pIC50 in [3] was 5.41. The Ratio IC50 in the experiment listed under Ovis aries stood at 2.
Turning to `C=C(c1ccc(OC)c(O)c1)c1cc(OC)c(OC)c(OC)c1`, the GI50 in the experiment with MDA-MB-231 [1] came out at 0.004 µM; in the experiment with K562 [2] it was 0.005 µM; with HCT-116 [4] (HCT-116, 72 h) it was 0.003 µM; in experiment [5], 0.003 µM. For the same compound, the pIC50 in experiment [3] was 5.82.
In the case of `COc1ccc2c(c1Br)OCCC=C2c1cc(OC)c(OC)c(OC)c1`, the GI50 in the experiment on HCT-116 [4] (HCT-116, 72 h) is 0.17 µM.

For the origin of these results see ChEMBL document CHEMBL2331323, “Design, synthesis and anticancer properties of 5-arylbenzoxepins as conformationally restricted isocombretastatin A-4 analogs” (Eur J Med Chem, 2013).
